Laboratory results as given in ChEMBL document CHEMBL3259597 (J Med Chem, 2014).

How the values were obtained:
[1] = Lipophilicity, log D of the compound by octanol/buffer shake flask method; assay type: physicochemical
[2] = Clearance in rat at 1 mg/kg, iv; assay type: ADME, organism-based; parameters: dose 1 mg/kg, route intravenous; settings: in vivo
How it was run: (§1)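 Rat pharmacokinetics after a single IV dose of 1 mg/kg and an oral dose of 5 mg/kg. Reported parameters are AUC, t1/2, clearance, Vss and oral bioavailability.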

[3] = Half life in rat at 1 mg/kg, iv; assay type: ADME, organism-based; parameters: dose 1 mg/kg, route intravenous; settings: in vivo; how it was run: as §1
[4] = AUC in rat at 1 mg/kg, iv; assay type: ADME, organism-based; parameters: dose 1 mg/kg, route intravenous; settings: plasma; how it was run: as §1
[5] = AUC in Sprague-Dawley rat at 30 mg/kg, po; assay type: ADME, organism-based; parameters: dose 30 mg/kg, route oral; settings: plasma
How it was run: (§2)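 Male Sprague-Dawley rats, about 11 weeks old (300−400 g), singly housed with chow and water ad libitum. […] Urine was collected overnight predose and at 0−2, 2−4 and 4−7 h postdose for Na+ and K+, normalised to creatinine. Plasma drug was measured by LC-MS.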

[6] = Oral bioavailability in rat at 5 mg/kg; assay type: ADME, organism-based; settings: in vivo; how it was run: as §1
[7] = AUC in rat at 5 mg/kg, po; assay type: ADME, organism-based; parameters: dose 5 mg/kg, route oral; settings: plasma; how it was run: as §1
[8] = AUC in Sprague-Dawley rat at 10 mg/kg, po; assay type: ADME, organism-based; parameters: dose 10 mg/kg, route oral; settings: plasma; how it was run: as §2
[9] = AUC in Sprague-Dawley rat at 3 mg/kg, po; assay type: ADME, organism-based; parameters: dose 3 mg/kg, route oral; settings: plasma; how it was run: as §2
[10] = Intrinsic clearance in human liver microsomes; assay type: ADME; settings: read-out: CLH
[11] = Volume of distribution at steady state in rat at 1 mg/kg, iv; assay type: ADME, organism-based; parameters: dose 1 mg/kg, route intravenous; settings: in vivo, read-out: Vdss; how it was run: as §1

| SMILES | logD [1] | also measured |
| --- | --- | --- |
| COc1nc(C2=NN(c3ccc(C#N)c(C)c3)[C@@H](C3CCCC3)C2)ccc1C(=O)O | 2.2 | clearance [2]: 33 mL/min/kg; half-life [3]: 138 min; AUC [4]: 494 ng·h/mL; AUC [5]: 33600 ng·h/mL; bioavailability [6]: 54%; AUC [7]: 1320 ng·h/mL; AUC [8]: 9240 ng·h/mL; AUC [9]: 1170 ng·h/mL; microsomal CLint [10]: < 14 µL/min/mg; Vd [11]: 3.1 L/kg |
| COc1nc(C2=NN(c3ccc(C#N)c(C)c3)[C@H](C3CCCC3)C2)ccc1C(=O)O | 2.2 | – |
| COc1cc(C2=NN(c3ccc(C#N)c(C)n3)[C@@H](C3CCCC3)C2)ccc1C(=O)O | 1.7 | – |
| Cc1nc(N2N=C(c3ccc(C(=O)O)cc3)C[C@@H]2C2CCCC2)ccc1C#N | 2.6 | – |
| COc1nc(C2=NN(c3ccc(C#N)c(Cl)c3)[C@@H](C3CCCC3)C2)ccc1C(=O)O | 2.3 | – |
| COc1nc(C2=NN(c3ccc(C#N)c(C)c3)[C@@H](C3CCCC3)C2)ccc1C(N)=O | 3.8 | – |
| CNC(=O)c1ccc(C2=NN(c3ccc(C#N)c(C)c3)[C@@H](C3CCCC3)C2)nc1OC | 4.4 | – |
| CNC(=O)c1ccc(C2=NN(c3ccc(C#N)c(C)n3)[C@@H](C3CCCC3)C2)nc1OC | 3.2 | – |
| COc1nc(C2=NN(c3ccc(C#N)c(C)n3)[C@@H](C3CCCC3)C2)ccc1C(=O)N(C)C | 4.1 | – |
| COc1nc(C2=NN(c3ccc(C#N)c(C)n3)[C@@H](C3CCCC3)C2)ccc1C(=O)NS(C)(=O)=O | 1.9 | – |
| COc1nc(C2=NN(c3ccc(C#N)c(C)c3)[C@@H](C3CCCC3)C2)ccc1C(=O)Nc1nnn[nH]1 | 3.2 | – |
| N#Cc1ccc(N2N=C3c4ccc(C(=O)O)cc4CC[C@@H]3[C@@H]2C2CCCC2)cc1Cl [PF-03882845] | 3.5 | – |

The next lines start with results.

| logD [1] | SMILES | also measured |
| --- | --- | --- |
| 2.1 | COc1cc(C2=NN(c3ccc(C#N)c(Cl)c3)[C@@H](C3CCCC3)C2)ccc1C(=O)O | – |
| 2.6 | CCOc1cc(C2=NN(c3ccc(C#N)c(Cl)c3)[C@@H](C3CCCC3)C2)ccc1C(=O)O | – |
| 2.2 | COc1cc(C2=NN(c3ccc(C#N)c(C)c3)[C@@H](C3CCCC3)C2)ccc1C(=O)O | – |
| 2.7 | CCOc1cc(C2=NN(c3ccc(C#N)c(C)c3)[C@@H](C3CCCC3)C2)ccc1C(=O)O | – |
| 2 | COc1nc(C2=NN(c3ccc(C#N)c(C)n3)[C@@H](C3CCCC3)C2)ccc1C(=O)O | – |
| 3 | CCOc1nc(C2=NN(c3ccc(C#N)c(C)c3)[C@@H](C3CCCC3)C2)ccc1C(=O)O | – |
| 1.6 | COc1nc(C2=NN(c3ccc(C#N)c(C)n3)[C@@H](C(C)C)C2)ccc1C(=O)O | – |
| 3.5 | COc1nc(C2=NN(c3ccc(C#N)c(C)c3)[C@@H](C3CCCC3)C2)ccc1C(=O)N(C)C | – |
| 3.4 | COc1nc(C2=NN(c3ccc(C#N)c(C)n3)[C@@H](C3CCCC3)C2)ccc1C(N)=O | – |
| 2.3 | COc1nc(C2=NN(c3ccc(C#N)c(C)c3)[C@@H](C3CCCC3)C2)ccc1C(=O)NS(C)(=O)=O | microsomal CLint [10]: 175 µL/min/mg |
